pIC50, pKi: −log10 of the molar value.
What was measured:
Cannabinoid receptor 1 [1] = target: T1, Cannabinoid receptor 1 (Homo sapiens, UniProt P21554); experiment: Binding affinity to human CB1 receptor assessed as free binding energy; type: cell-based; conditions: CHO, filed as antagonist
Cannabinoid receptor 2 [2] = target: T2, Cannabinoid receptor 2 (Homo sapiens, UniProt P34972); experiment: Antagonist activity at human CB2 receptor expressed in CHO cell membrane assessed as stimulation of [35S]GTPgammaS binding at 10 uM by liquid scintillation spectrophotometry; type: functional, cell membranes; set-up: scale not given: the % may be the effect or the level left
In short: (§1)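 CHO cell membranes expressing hCB2, 25 or 50 µg protein, incubated in triplicate with 0.1 nM [35S]GTPγS. Buffer: 20 mM HEPES, 100 mM NaCl, 10 mM MgCl2, 0.05% BSA, 20 units/L adenosine deaminase. Reaction 30 min at 30 °C, stopped by filtration on GF/B with ice-cold washes, counted by liquid scintillation. Nonspecific binding set with 10 μM unlabelled GTPγS.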

Cannabinoid receptor 2 [3] = target: T2, Cannabinoid receptor 2; experiment: Binding affinity to human CB2 receptor assessed as free binding energy; type: cell-based; conditions: CHO, filed as antagonist
Cannabinoid receptor 2 [4] = target: T2, Cannabinoid receptor 2; experiment: Displacement of [3H]-CP55940 from human CB2 receptor expressed in CHO cells incubated for 90 mins by liquid scintillation spectrophotometry relative to control; type: cell-based
In short: (§2)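 Membrane protein was 100 μg for CHO-hCB1 and 50 μg for CHO-hCB2. Incubation 90 min at room temperature. Nonspecific binding set with 10 μM WIN-55,212-2. Stopped by GF/B filtration with three ice-cold washes, then liquid scintillation counting.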

Cannabinoid receptor 1 [5] = target: T1, Cannabinoid receptor 1; experiment: Displacement of [3H]-CP55940 from human CB1 receptor expressed in CHO cells incubated for 90 mins by liquid scintillation spectrophotometry relative to control; type: cell-based; in short: as §2
Cannabinoid receptor 2 [6] = target: T2, Cannabinoid receptor 2; experiment: Displacement of [3H]-CP55940 from human CB2 receptor expressed in CHO cells at 1 uM incubated for 90 mins by liquid scintillation spectrophotometry relative to control; type: cell-based; in short: as §2
Cannabinoid receptor 1 [7] = target: T1, Cannabinoid receptor 1; experiment: Displacement of [3H]-CP55940 from human CB1 receptor expressed in CHO cells at 1 uM incubated for 90 mins by liquid scintillation spectrophotometry relative to control; type: cell-based; in short: as §2
Cannabinoid receptor 2 [8] = target: T2, Cannabinoid receptor 2; experiment: Antagonist activity at human CB2 receptor expressed in CHO cell membrane assessed as reduction in CP55940-induced [35S]GTPgammaS binding by liquid scintillation spectrophotometry; type: functional, cell membranes; in short: as §1
CHO = experiment: Selectivity index, ratio of Ki for human CB1 receptor expressed in CHO cells to Ki for human CB2 receptor expressed in CHO cells; type: cell-based

T1 sequence (P21554 whole entry): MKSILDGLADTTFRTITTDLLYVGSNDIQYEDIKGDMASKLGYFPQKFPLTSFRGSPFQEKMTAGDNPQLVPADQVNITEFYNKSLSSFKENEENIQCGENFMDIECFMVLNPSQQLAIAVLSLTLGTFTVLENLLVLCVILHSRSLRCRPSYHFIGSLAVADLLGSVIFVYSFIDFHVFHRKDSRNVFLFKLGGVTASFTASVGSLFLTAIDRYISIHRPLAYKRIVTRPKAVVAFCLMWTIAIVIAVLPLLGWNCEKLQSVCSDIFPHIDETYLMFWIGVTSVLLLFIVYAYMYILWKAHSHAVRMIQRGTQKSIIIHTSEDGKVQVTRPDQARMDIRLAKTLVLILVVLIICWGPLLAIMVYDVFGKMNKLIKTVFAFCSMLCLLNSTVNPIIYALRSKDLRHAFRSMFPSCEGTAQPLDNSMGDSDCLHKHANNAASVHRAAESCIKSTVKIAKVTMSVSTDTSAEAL
T2 sequence (P34972 whole entry): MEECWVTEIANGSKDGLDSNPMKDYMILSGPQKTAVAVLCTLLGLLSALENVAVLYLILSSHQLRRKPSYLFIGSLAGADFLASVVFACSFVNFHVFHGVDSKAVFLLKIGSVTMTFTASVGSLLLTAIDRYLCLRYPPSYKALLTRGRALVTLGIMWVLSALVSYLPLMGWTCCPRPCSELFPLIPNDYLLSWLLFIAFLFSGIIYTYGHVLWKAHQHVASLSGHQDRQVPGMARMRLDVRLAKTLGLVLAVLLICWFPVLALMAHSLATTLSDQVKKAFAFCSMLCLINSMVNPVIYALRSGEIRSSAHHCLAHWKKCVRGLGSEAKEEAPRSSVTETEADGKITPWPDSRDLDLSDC

Row | SMILES | Activity (Cannabinoid receptor 2 [2]; filed as antagonist) | Activity (Cannabinoid receptor 2 [6]; filed as antagonist) | Activity (Cannabinoid receptor 1 [7]; filed as antagonist) | Activity (Cannabinoid receptor 1 [7]) | further results
1 | C#CCCCn1cc(C(=O)c2ccc3c(c2)CC(C)(C)C3)c2ccccc21 | 96% | 92.8% | 71% | – | deltaG (Cannabinoid receptor 1 [1]): -8.91 °C; deltaG (Cannabinoid receptor 2 [3]): -10.5; pKi (Cannabinoid receptor 2 [4]): 7.62; pKi (Cannabinoid receptor 1 [5]): 6.49
2 | CC/C=C\Cn1cc(C(=O)c2ccc3c(c2)CC(C)(C)C3)c2ccccc21 | 106% | 86.4% | 60.7% | – | –
3 | CCCCCCn1c(C)c(C(=O)c2ccc3c(c2)CC(C)(C)C3)c2ccccc21 | – | 55% | – | 26.2% | –
4 | CC(C)Cn1cc(C(=O)c2ccc3c(c2)CC(C)(C)C3)c2ccccc21 | – | 83.1% | 422% | – | –
5 | CC1(C)Cc2ccc(C(=O)c3cn(Cc4ccccc4)c4ccccc34)cc2C1 | 87% | 84.6% | 69.2% | – | –
6 | CCCCCn1c(C)c(C(=O)c2ccc3c(c2)CC(C)(C)C3)c2ccccc21 | – | 83.6% | 53.8% | – | –
7 | CCCCCn1cc(C(=O)c2ccc3c(c2)CC(C)(C)C3)c2ccccc21 | 108% | 99.8% | 93.4% | – | deltaG (Cannabinoid receptor 1 [1]): -10.2 kcal/mol; deltaG (Cannabinoid receptor 2 [3]): -11.5 kcal/mol; pKi (Cannabinoid receptor 2 [4]): 8.31; pIC50 (Cannabinoid receptor 2 [8]): 5.74; Kb (Cannabinoid receptor 2 [8]; filed as antagonist): 9.7 nM; pKi (Cannabinoid receptor 1 [5]): 7.41; Selectivity Index (CHO): 7.9
8 | C=CCCCn1c(C)c(C(=O)c2ccc3c(c2)CC(C)(C)C3)c2ccccc21 | – | 86.4% | – | 38.6% | –
9 | CCOC(=O)Cn1cc(C(=O)c2ccc3c(c2)CC(C)(C)C3)c2ccccc21 | – | – | – | 19.4% | Activity (Cannabinoid receptor 2 [6]): 18%
10 | CC/C=C\Cn1c(C)c(C(=O)c2ccc3c(c2)CC(C)(C)C3)c2ccccc21 | – | 82.9% | – | 43% | –
11 | Cc1c(C(=O)c2ccc3c(c2)CC(C)(C)C3)c2ccccc2n1Cc1ccccc1 | – | 51.2% | – | 18.1% | –
12 | CC/C=C/Cn1c(C)c(C(=O)c2ccc3c(c2)CC(C)(C)C3)c2ccccc21 | – | 73.7% | – | 35.1% | –
13 | Cc1c(C(=O)c2ccc3c(c2)CC(C)(C)C3)c2ccccc2n1Cc1ccc(F)cc1 | – | – | – | 38.4% | Activity (Cannabinoid receptor 2 [6]): 48.8%
14 | Cn1cc(C(=O)c2ccc3c(c2)CC(C)(C)C3)c2ccccc21 | – | – | – | 10.8% | Activity (Cannabinoid receptor 2 [6]): 23.9%
15 | CCCCn1cc(C(=O)c2ccc3c(c2)CC(C)(C)C3)c2ccccc21 | 102% | 92.9% | 82.7% | – | –
16 | CCC#CCn1cc(C(=O)c2ccc3c(c2)CC(C)(C)C3)c2ccccc21 | – | 65.9% | 55.6% | – | –

Row | SMILES | Activity (Cannabinoid receptor 2 [2]; filed as antagonist) | Activity (Cannabinoid receptor 2 [6]; filed as antagonist) | Activity (Cannabinoid receptor 1 [7]; filed as antagonist) | Activity (Cannabinoid receptor 1 [7]) | further results
17 | C=CCn1cc(C(=O)c2ccc3c(c2)CC(C)(C)C3)c2ccccc21 | – | 60.6% | – | 16% | –
18 | CCCCn1c(C)c(C(=O)c2ccc3c(c2)CC(C)(C)C3)c2ccccc21 | – | 85.4% | – | 43.5% | –
19 | CCCCCn1cc(C(=O)c2cccc3ccccc23)c2ccccc21 | – | – | – | – | pKi (Cannabinoid receptor 2 [4]): 8.53; pKi (Cannabinoid receptor 1 [5]): 8.05; Selectivity Index (CHO): 3.1
20 | C#CCCCn1c(C)c(C(=O)c2ccc3c(c2)CC(C)(C)C3)c2ccccc21 | 121% | 93.1% | – | 41.9% | deltaG (Cannabinoid receptor 1 [1]): -7.85 °C; deltaG (Cannabinoid receptor 2 [3]): -9.89; pKi (Cannabinoid receptor 2 [4]): 7.20; pKi (Cannabinoid receptor 1 [5]): 5.72
21 | C#CCn1cc(C(=O)c2ccc3c(c2)CC(C)(C)C3)c2ccccc21 | – | 56% | – | 33.4% | –
22 | COc1ccc(C(=O)c2c(C)n(CCN3CCOCC3)c3cc(I)ccc23)cc1 | – | – | – | – | Activity (Cannabinoid receptor 2 [2]): 67%
23 | CC1(C)Cc2ccc(C(=O)c3c[nH]c4ccccc34)cc2C1 | – | – | – | 9.4% | Activity (Cannabinoid receptor 2 [6]): 22.2%
24 | CCCn1cc(C(=O)c2ccc3c(c2)CC(C)(C)C3)c2ccccc21 | 99% | 90.5% | – | 47.4% | deltaG (Cannabinoid receptor 1 [1]): -7.68 kcal/mol; deltaG (Cannabinoid receptor 2 [3]): -9.45 kcal/mol; pKi (Cannabinoid receptor 2 [4]): 6.89; pKi (Cannabinoid receptor 1 [5]): 5.59; Selectivity Index (CHO): 19.7
25 | CCCCCCn1cc(C(=O)c2ccc3c(c2)CC(C)(C)C3)c2ccccc21 | 102% | 83.6% | 79.1% | – | –
26 | CCCn1c(C)c(C(=O)c2ccc3c(c2)CC(C)(C)C3)c2ccccc21 | – | 73.9% | – | 44.4% | –
27 | CC1(C)Cc2ccc(C(=O)c3cn(Cc4ccc(F)cc4)c4ccccc34)cc2C1 | 90% | 92.3% | 88% | – | –
28 | CCCCCn1cc(C(=O)c2cccc3c2CC(C)(C)C3)c2ccccc21 | 134% | 94.1% | 85.7% | – | deltaG (Cannabinoid receptor 1 [1]): -12.1 kcal/mol; deltaG (Cannabinoid receptor 2 [3]): -12.2 kcal/mol; pKi (Cannabinoid receptor 2 [4]): 8.87; pKi (Cannabinoid receptor 1 [5]): 8.84; Selectivity Index (CHO): 1.1
29 | C#CCn1c(C)c(C(=O)c2ccc3c(c2)CC(C)(C)C3)c2ccccc21 | – | 63% | 51.9% | – | –
30 | CC/C=C/Cn1cc(C(=O)c2ccc3c(c2)CC(C)(C)C3)c2ccccc21 | 81% | 86.9% | 84.2% | – | –
31 | CCC#CCn1c(C)c(C(=O)c2ccc3c(c2)CC(C)(C)C3)c2ccccc21 | – | – | – | 16.4% | Activity (Cannabinoid receptor 2 [6]): 30.2%
32 | C=CCCCn1cc(C(=O)c2ccc3c(c2)CC(C)(C)C3)c2ccccc21 | 92% | 95.2% | 80% | – | deltaG (Cannabinoid receptor 1 [1]): -9.36 °C; deltaG (Cannabinoid receptor 2 [3]): -10.7; pKi (Cannabinoid receptor 2 [4]): 7.81; pKi (Cannabinoid receptor 1 [5]): 6.82
